According to ChEMBL document CHEMBL4428038, “Overcoming chloroquine resistance in malaria: Design, synthesis and structure-activity relationships of novel chemoreversal agents” (Eur J Med Chem, 2016):
Activity calls are given as the source filed them.

Tests used:
Plasmodium falciparum [1] = test: Intrinsic antimalarial activity against chloroquine-resistant Plasmodium falciparum K1 isolate MRA-159 harboring CRT CVIET haplotype mutant assessed as reduction in parasite viability at 500 nM; assay type: functional, organism-based
Plasmodium falciparum [2] = test: Intrinsic antimalarial activity against chloroquine-resistant Plasmodium falciparum Dd2 isolate MRA-156 harboring CRT K76T mutant assessed as reduction in parasite viability at 500 nM; assay type: functional, organism-based
Plasmodium falciparum [3] = test: Intrinsic antimalarial activity against chloroquine/artemisinin-resistant Plasmodium falciparum ARS233 harboring CRT K76T mutant assessed as reduction in parasite viability at 500 nM; assay type: functional, organism-based
Plasmodium falciparum K1 = test: Inhibition of CRT CVIET haplotype mutant in Plasmodium falciparum K1 isolate MRA-159 infected in erythrocytes assessed as chloroquine-coumarin probe accumulation at 10 uM after 10 hrs by Hoechst 33342 staining based flow cytometry (reference value: 35.57 +/- 3.84%); assay type: cell-based; parameters: scale not given: the % may be the effect or the level left
How it was run: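 Infected erythrocyte cultures at 2.5% hematocrit and 7–12% parasitemia, synchronized to late-ring/early-trophozoite stage, were incubated with chloroquine-coumarin probe plus test agent for 10 h at 37 C. Cells were then washed, resuspended in PBS and read by flow cytometry (405 nm excitation, 450/50 filter). Hoechst-stained duplicate wells set parasitemia. Uptake = % infected erythrocytes fluorescent. Controls: PBS (negative), desipramine and parent compound (positive). ≥3 independent experiments; mean ± SEM.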

Plasmodium falciparum [4] = test: Intrinsic antimalarial activity against chloroquine-sensitive Plasmodium falciparum 3D7 isolate MRA-102 assessed as reduction in parasite viability at 500 nM; assay type: functional, organism-based
Plasmodium falciparum [5] = test: Intrinsic antimalarial activity against chloroquine/artemisinin-resistant Plasmodium falciparum NHP4773 harboring CRT K76T mutant assessed as reduction in parasite viability at 500 nM; assay type: functional, organism-based
Plasmodium falciparum [6] = test: Intrinsic antimalarial activity against intermediate chloroquine-resistant Plasmodium falciparum 7G8 isolate MRA-154 harboring CRT SVMNT haplotype mutant assessed as reduction in parasite viability at 500 nM; assay type: functional, organism-based
Plasmodium falciparum [7] = test: Intrinsic antimalarial activity against chloroquine-sensitive Plasmodium falciparum HB3 isolate MRA-155 assessed as reduction in parasite viability at 500 nM; assay type: functional, organism-based
Plasmodium falciparum [8] = test: Intrinsic antimalarial activity against chloroquine-resistant Plasmodium falciparum NHP4559 harboring CRT K76T mutant assessed as reduction in parasite viability at 500 nM; assay type: functional, organism-based
Plasmodium falciparum [9] = test: Intrinsic antimalarial activity against chloroquine/artemisinin-resistant Plasmodium falciparum ARS272 harboring CRT K76T mutant assessed as reduction in parasite viability at 500 nM; assay type: functional, organism-based

Measured: Activity

O=C1Cc2ccccc2Sc2ccccc21
50.7%: Plasmodium falciparum K1
inactive: all other assays above

CC(C)(C)OC(=O)NC1CCN(CCC(C#N)(c2ccccc2)c2ccccc2)CC1
38.8%: Plasmodium falciparum K1
inactive: all other assays above

O=C1C2CCN(CC2)C1Cc1ccccc1 (stereo unspecified)
34.7%: Plasmodium falciparum K1
inactive: all other assays above

NCC(CCN1CCC(N)CC1)(c1ccccc1)c1ccccc1
58.9%: Plasmodium falciparum K1
inactive: all other assays above

O=C1Cc2ccccc2Sc2ccc(Cl)cc21
49.1%: Plasmodium falciparum K1
inactive: all other assays above

CSc1ccc2c(c1)C(=O)Cc1ccccc1S2
49.3%: Plasmodium falciparum K1
inactive: all other assays above

CC(C)(C)OC(=O)N1CCCC(N)C1 (stereo unspecified)
52.2%: Plasmodium falciparum K1
inactive: all other assays above

N#CC(CCN1CCC(O)CC1)(c1ccccc1)c1ccccc1
63.9%: Plasmodium falciparum K1
inactive: all other assays above

c1ccc(CNC2C3CCN(CC3)C2Cc2ccccc2)cc1 (mixture of isomers)
74.4%: Plasmodium falciparum K1
inactive: all other assays above

Ic1ccccc1CNCC(c1ccccc1)c1ccccc1
50.9%: Plasmodium falciparum K1
inactive: all other assays above

NC(=O)C(CCN1CCC(O)CC1)(c1ccccc1)c1ccccc1
51.3%: Plasmodium falciparum K1
inactive: all other assays above

CC(C)(C)OC(=O)N1CCCC(NCc2ccccc2I)C1 (stereo unspecified)
40.5%: Plasmodium falciparum K1
inactive: all other assays above

N#CC(CCN1CCC(N)CC1)(c1ccccc1)c1ccccc1
58%: Plasmodium falciparum K1
inactive: all other assays above

CC(C)(C)OC(=O)N1CCN(C2Cc3ccccc3Sc3ccc(Cl)cc32)CC1 (stereo unspecified)
43.4%: Plasmodium falciparum K1
inactive: all other assays above

NC(=O)C(CCN1CCCCC1)(c1ccccc1)c1ccccc1
63.2%: Plasmodium falciparum K1
inactive: all other assays above

O=C1C2CCN(CC2)C1C(c1ccccc1)c1ccccc1 (stereo unspecified)
49%: Plasmodium falciparum K1
inactive: all other assays above

O=C1/C(=C/c2ccccc2)N2CCC1CC2
39%: Plasmodium falciparum K1
inactive: all other assays above

NCC(CCN1CCCCC1)(c1ccccc1)c1ccccc1
61%: Plasmodium falciparum K1
inactive: all other assays above

Ic1ccccc1CN[C@@H]1C2CCN(CC2)[C@@H]1Cc1ccccc1 (relative stereo)
25.8%: Plasmodium falciparum K1
inactive: all other assays above

OC1(c2ccc(Cl)cc2)CCNCC1
27.5%: Plasmodium falciparum K1
inactive: all other assays above

CNCCCN1c2ccccc2CCc2ccccc21
78.8%: Plasmodium falciparum K1

N#CC(CCBr)(c1ccccc1)c1ccccc1
29.6%: Plasmodium falciparum K1
inactive: all other assays above

NCC(CCN1CCN(c2ccc(F)cc2)CC1)(c1ccccc1)c1ccccc1
60.5%: Plasmodium falciparum K1
inactive: all other assays above

NC(=O)C(CCN1CCN(c2ccc(F)cc2)CC1)(c1ccccc1)c1ccccc1
57.7%: Plasmodium falciparum K1
inactive: all other assays above
